Assay results: ChEMBL document CHEMBL4732130, “Synthesis and characterization of 1,2,4-triazolo[1,5-a]pyrimidine-2-carboxamide-based compounds targeting the PA-PB1 interface of influenza A virus polymerase” (Eur J Med Chem, 2021)
pEC50, pIC50: −log10 of the molar value. ≈ marks a conversion by molar mass, not a printed value. Where “and” joins values, the source holds several entries; their conditions need not be identical. Identical values can stand only once.

Experiments:
[1] = system: Influenza A virus; assay: Antiviral activity against Influenza A virus A/PR/8/34 (H1N1) infected in MDCK cells assessed as reduction in plaque formation treated 1 hr post viral infection and measured after 48 hrs post-infection by toluidine blue staining based plaque reduction assay; type: functional, organism-based; settings: A/Puerto Rico/8/1934(H1N1)
[2] = Cytotoxicity in dog MDCK cells assessed as reduction in cell viability incubated for 24 to 120 hrs by MTT assay; type: cell-based, Canis lupus familiaris; settings: time 24-120 hrs
[3] = Inhibition of Influenza A virus 6His-tagged PA (239 to 716 residues)/GST-tagged PB1 (1 to 25 residues) expressed in Escherichia coli BL21 pLysS protein-protein interaction using 3,3',5,5'tetramethylbenzedine as substrate by ELISA
[4] = system: MDCK; assay: (§1) Cytotoxicity against dog MDCK cells assessed as reduction in cell viability incubated for 48 hrs by MTT assay; type: cell-based, Canis lupus familiaris; settings: mdck, 48 h
How it was run: (§2)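 MDCK cells seeded at 2 × 10^4/well and grown 24 h, then given serial compound dilutions in DMEM with 10% FBS (DMSO control) for 48 h at 37 °C. MTT (5 mg/mL stock) added for 4 h, cells solubilised overnight, OD read at 620 nm. […] Mean ± SD of ≥3 independent experiments in duplicate.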

[5] = Equilibrium solubility of the compound in phosphate buffer at pH 7.4 incubated for 2 hrs; type: physicochemical; settings: for solubility: buffer, pH 7.4, 2 h, 2 h; for solubility thermodynamic at 2 h: phosphate buffer, pH 7.4
[6] = biological target: RNA-directed RNA polymerase (Influenza A virus (strain A/Puerto Rico/8/1934 H1N1), UniProt P03428+P03431+P03433); assay: Inhibition of RdRP activity in Influenza A virus A/PR/8/34 (H1N1) infected in HEK293T cells co-transfected with NP/PA/PB1/PB2/pPolI-Flu-ffLuc/pRL-SV40 incubated for 24 hrs by minireplicon based dual luciferase assay; type: cell-based, Influenza A virus (A/Puerto Rico/8/1934(H1N1))
How it was run: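 HEK293T cells (2 × 10^5/well) plated overnight, then calcium-phosphate transfected with PB1, PB2, PA and NP plasmids (100 ng each), pPolI-Flu-ffLuc reporter (50 ng; WSN segment 8 noncoding ends) and pRL-SV40 (50 ng), with compound or DMSO present. Medium replaced at 5 h with compound-containing DMEM. Dual luciferase read at 24 h. Firefly normalised to Renilla, DMSO set as 100% polymerase activity.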

[7] = Metabolic stability in human liver microsomes assessed as compound remaining at 10 uM preincubated for 5 mins followed by NADPH addition and measured after 60 mins by LC-MS/MS analysis; type: ADME, Microsome; settings: time 65 min, read-out: Stabilty
How it was run: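 Compound at 10 µM preincubated 5 min at 37 °C with human liver microsomes (1 mg/mL) in 0.1 M phosphate, pH 7.4. Reaction started with 2 mM NADPH. Samples taken at 0, 10, 20, 40 and 60 min, quenched in cold acetonitrile containing labetalol internal standard, and centrifuged. Analysed by LC-MS/MS (Q-TOF) for percent unchanged compound and metabolites. Half-life and intrinsic clearance estimated.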

[8] = Protein binding in human plasma assessed as unbound fraction at 5 uM incubated for 4 hrs by UPLC/MS-MS based rapid equilibrium dialysis method; type: ADME, cell-free
How it was run: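 Compound at 5 µM in human plasma, dialysed against buffer by rapid equilibrium dialysis for 4 h at 37 °C. Chamber aliquots matrix-matched, precipitated with acetonitrile, and quantified by UPLC-MS/MS peak areas.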

[9] = as §1; type: cell-based, Canis lupus familiaris; settings: MDCK cells; how it was run: as §2

Row | SMILES | pEC50 [1] | pIC50 [3] | CC50 [4] | other results
1 | COc1ccc(C(=O)Nc2nc3n(n2)C(c2ccccc2)C=C(C)N3)cc1 (stereo not given) | < 4.00 |  |  | CC50 [2]: > 250 µM
2 | Cc1cc(-c2ccccc2)n2nc(C(=O)Nc3sc(C)c(C)c3C(N)=O)nc2n1 | < 4.30 | < 3.70 | > 250 µM | 
3 | Cc1cc(-c2ccccc2)n2nc(C(=O)Nc3c(C(N)=O)sc4ncccc34)nc2n1 | < 4.00 | 5.48 | > 250 µM | 
4 | Cc1cc(-c2ccccc2)nc2nc(C(=O)Nc3ccccc3C(N)=O)nn12 | 4.51 | 5.15 | > 250 µM | solubility [5]: 82.2 uM and 30.6 ug ml-1; pEC50 [6]: 5.24; remaining at 1 h, 10 µM [7]: 76%; Fu [8]: 22.45%
5 | Cc1cc(-c2ccccc2)nc2nc(C(=O)Nc3ccsc3C(N)=O)nn12 | < 4.00 | 4.30 | 240 µM | 
6 | Cc1cc(-c2ccccc2)n2nc(C(=O)Nc3sc4c(c3C(=O)Nc3ccccn3)CCCCC4)nc2n1 | 4.32 | 4.64 | > 250 µM | 
7 | Cc1cc(-c2ccccc2)nc2nc(C(=O)Nc3c(C(N)=O)sc4ncccc34)nn12 | 4.37 | < 3.70 | 51 µM | 
8 | Cc1cc(-c2ccccc2)n2nc(C(=O)Nc3c(C(N)=O)sc4ccccc34)nc2n1 | 4.66 | < 3.70 | > 250 µM | 
9 | Cc1cc(-c2ccccc2)nc2nc(C(=O)Nc3sc4c(c3C(=O)O)CCCCC4)nn12 | 4.15 | 4.74 | > 250 µM | 
10 | Cc1cc(-c2ccccc2)n2nc(C(=O)Nc3sc4c(c3C(N)=O)CCCC4)nc2n1 | 4.49 | 4.82 | > 250 µM | 
11 | Cc1cc(-c2ccccc2)n2nc(C(=O)Nc3c(C(N)=O)sc4c3CCCCC4)nc2n1 | < 4.30 | < 3.70 | 90 µM | 
12 | Cc1cc(-c2ccccc2)n2nc(C(=O)Nc3sc4c(c3C(=O)O)CCCCC4)nc2n1 | 4.30 | 4.72 | > 250 µM | 
13 | Cc1cc(-c2ccccc2)n2nc(C(=O)Nc3sc4c(c3C(N)=O)CCC4)nc2n1 | 4.66 | 5.21 | > 250 µM | 
14 | Cc1cc(-c2ccccc2)n2nc(C(=O)Nc3ccccc3C(N)=O)nc2n1 | < 4.00 | 4.96 | > 250 µM | solubility [5]: 17.6 uM and 6.55 ug ml-1
15 | Cc1cc(-c2ccccc2)n2nc(C(=O)Nc3sc4ccccc4c3C(N)=O)nc2n1 | 4.31 | < 3.70 | > 250 µM | 
16 | Cc1cc(-c2ccccc2)n2nc(C(=O)Nc3nc4ccccc4s3)nc2n1 | < 4.30 | 4.68 | > 250 µM | 
17 | CCC1CCc2c(sc(NC(=O)c3nc4nc(C)cc(-c5ccccc5)n4n3)c2C(N)=O)C1 (stereo not given) | 4.82 | < 3.70 | > 250 µM | 
18 | Cc1cc(-c2ccccc2)nc2nc(C(=O)Nc3nc4ccccc4s3)nn12 |  | < 3.70 | 233 µM | 
19 | Cc1cc(-c2ccccc2)n2nc(C(=O)Nc3ccsc3C(N)=O)nc2n1 | 4.37 | 4.51 |  | CC50 at 48 h [9]: 250 µM
20 | COc1cc2nc(N3CCN(C(=O)c4ccco4)CC3)nc(N)c2cc1OC [PRAZOSIN] |  |  |  | solubility thermodynamic at 2 h [5]: 62.8 µM (≈ 24.1 µg/mL)
21 | CC(=O)[C@H]1CC[C@H]2[C@@H]3CCC4=CC(=O)CC[C@]4(C)[C@H]3CC[C@]12C [PROGESTERONE] |  |  |  | solubility thermodynamic at 2 h [5]: 6.5 µM (≈ 2.04 µg/mL)
22 | NC(=O)c1ncn([C@@H]2O[C@H](CO)[C@@H](O)[C@H]2O)n1 [RIBAVIRIN] | 5.00 |  |  | CC50 at 48 h [9]: > 250 µM; pEC50 [6]: 4.62
